Measurements gathered from unrelated publications.
Target: Serine/threonine-protein kinase Nek9 (NEK9, Homo sapiens, UniProt Q8TD19)
Sequence (Q8TD19 1-979, as in one of the studies): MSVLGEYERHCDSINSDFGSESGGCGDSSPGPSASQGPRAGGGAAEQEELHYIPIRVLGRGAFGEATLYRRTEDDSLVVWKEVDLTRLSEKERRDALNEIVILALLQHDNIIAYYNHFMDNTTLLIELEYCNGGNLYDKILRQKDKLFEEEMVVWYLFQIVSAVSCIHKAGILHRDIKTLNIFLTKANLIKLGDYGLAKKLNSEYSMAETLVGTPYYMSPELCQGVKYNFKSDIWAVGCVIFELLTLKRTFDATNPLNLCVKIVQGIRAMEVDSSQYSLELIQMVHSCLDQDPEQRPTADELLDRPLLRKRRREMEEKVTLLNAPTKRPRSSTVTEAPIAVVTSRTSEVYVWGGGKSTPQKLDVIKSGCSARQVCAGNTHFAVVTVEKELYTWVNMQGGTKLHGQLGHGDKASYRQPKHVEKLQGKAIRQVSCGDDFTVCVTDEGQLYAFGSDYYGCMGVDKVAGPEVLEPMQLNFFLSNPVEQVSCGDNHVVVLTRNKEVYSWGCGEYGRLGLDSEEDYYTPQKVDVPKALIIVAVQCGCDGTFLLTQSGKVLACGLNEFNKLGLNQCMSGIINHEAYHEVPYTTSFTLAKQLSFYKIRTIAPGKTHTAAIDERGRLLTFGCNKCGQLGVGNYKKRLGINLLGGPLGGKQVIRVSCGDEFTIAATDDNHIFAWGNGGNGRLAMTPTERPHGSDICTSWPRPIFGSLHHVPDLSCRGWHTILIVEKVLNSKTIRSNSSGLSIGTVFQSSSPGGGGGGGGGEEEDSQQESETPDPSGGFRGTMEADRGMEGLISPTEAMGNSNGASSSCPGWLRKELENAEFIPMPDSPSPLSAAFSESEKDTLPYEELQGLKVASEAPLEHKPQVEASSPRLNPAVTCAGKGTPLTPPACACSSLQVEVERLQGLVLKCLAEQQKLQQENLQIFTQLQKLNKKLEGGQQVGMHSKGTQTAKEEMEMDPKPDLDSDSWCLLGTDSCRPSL

COc1cnc(Nc2cccc(S(N)(=O)=O)c2)nc1N1CCN(c2ccccc2)C(=O)C1 — remaining binding (binding, competition with immobilised ligand; 1 µM): 99%
CN(C)c1ncc(F)c(-c2cnn3ncccc23)n1 — remaining binding (binding; 1 µM): 100%
c1cncc(-c2cccc(Nc3nccc(NC4CCCCC4)n3)c2)c1 — remaining binding (binding, competition with immobilised ligand; 10 µM): 95%
O=C(c1ccc(Nc2ncc(Cl)c(-c3ccc(Cl)s3)n2)cc1)N1CCC(N2CCCC2)CC1 — remaining binding (binding, competition with immobilised ligand; 1 µM): 23%
C=CC(=O)N1CCC(C(=O)NCC(=O)N2CCN(c3nc(-c4cnc(N)nc4C(F)F)nc(N4CCOCC4)n3)CC2)CC1 — remaining binding (binding, competition with immobilised ligand; 1 µM): 100%
O=C(c1ccc(Nc2nccc(-c3cc4ccccc4s3)n2)cc1)N1CCC(N2CCCC2)CC1 — remaining binding (binding, competition with immobilised ligand; 1 µM): 100%
COc1ccc2cc(OCC3(C(=O)O)CN(C(=O)c4ccc(F)cc4)C3)ccc2c1 — remaining binding (cell-free assay, competition with immobilised ligand; 1 µM): 100%
CN(C)c1nccc(-c2cnc3ncccn23)n1 — remaining binding (binding; 1 µM): 88%
Cc1c(C(=O)O)cc(-c2ccc(C3CCNCC3)cc2)c2ccc(-c3ccc(C(F)(F)F)cc3)cc12 — remaining binding (binding, competition with immobilised ligand; 1 µM): 100%
CCN1CCN(Cc2ccc(C(=O)Nc3ccc(C)c(Oc4ccc5c(c4)CC(=O)N5)c3)cc2C(F)(F)F)CC1 — remaining binding (binding, competition with immobilised ligand; 1 µM): 100%
CC(=O)Nc1c(C(C)=O)c(=O)n(C)c2nc(-c3ccc(Cl)cc3Cl)c(-c3ccc(Cl)cc3)cc12 — remaining binding (cell-free assay, competition with immobilised ligand; 1 µM): 100%
C[C@H]1CCN(c2nccc(-c3cnn4ncccc34)n2)C1 — remaining binding (binding; 1 µM): 100%
FC(F)(F)Oc1cccc(-c2cnc3ccc(-c4ccncc4)nn23)c1 — remaining binding (cell-free assay, competition with immobilised ligand; 5 µM): 91%
Cn1nc(C(=O)NCc2ccc(C(=O)O)cc2)cc1-c1ccc2[nH]ccc2c1 — remaining binding (cell-free assay, competition with immobilised ligand; 0.1 µM): 99%
O=C(c1ccc(Nc2ncc(Cl)c(-c3cc4ccccc4s3)n2)cc1)N1CCC(N2CCCC2)CC1 — remaining binding (binding, competition with immobilised ligand; 1 µM): 33%
Cc1cc(NC(=O)c2cccc(S(F)(F)(F)(F)F)c2)cc(-n2ccn3nc(-c4cccnc4)cc23)c1 — remaining binding (cell-free assay, competition with immobilised ligand; 1 µM): 100%
CN(C)c1nccc(-c2cnn3ncccc23)n1 — remaining binding (binding; 1 µM): 100%
Cc1nc(Cc2cccc(C(F)(F)F)c2)sc1-c1ccc(C(N)=O)nc1 — remaining binding (cell-free assay, competition with immobilised ligand; 1 µM): 100%
F[C@@H]1CCN(c2nccc(-c3cnn4ncccc34)n2)C1 — remaining binding (binding; 1 µM): 100%
O=C(Nc1c[nH]nc1C(=O)NC1CCNCC1)c1cc(F)cc(F)c1 — remaining binding (binding, competition with immobilised ligand; 1 µM): 100%
COc1ncc2cc3ccccc3nc2c1C#N — remaining binding (cell-free assay, competition with immobilised ligand; 5 µM): 95%
c1cnn2ncc(-c3ccnc(N4CCC45COC5)n3)c2c1 — remaining binding (binding; 1 µM): 82%
